Data: ChEMBL document CHEMBL1131196, “Design and synthesis of hydrazinopeptides and their evaluation as human leukocyte elastase inhibitors” (J Med Chem, 1998)
Values belong to the molecule of their own block, whether it stands above or below them. Numbered stars: 1 amine (or outer) side, 2 acyl side, 3 side chain; on linkers, the order of the positions; unused ones are H or OH. Square brackets hold non-standard residues; d marks the D form. Peptide text beside a SMILES is read from it. * marks the point of attachment. X1 = O=C([C@H]1CCCN1N[*:1])[*:2]; Cbz = O=C(OCc1ccccc1)*; NHiPr = CC(C)N*

Assays:
Pancreatic elastase = Pancreatic elastase (Sus scrofa, UniProt P08419+P00772); assay: Inhibition constant of compound measured toward porcine Pancreatic elastase at pH 8 and 25 degree C.; format: protein assay
Method in brief: (§1)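 Chromogenic p-nitroanilide substrates, with MeO-Suc-Ala-Ala-Pro-Val-pNA for HLE. Enzymes were HLE 20 nM or PPE 22 nM, with inhibitors at 25–300 µM. Assays ran in 0.05 M Hepes pH 8.0 with 10% v/v DMSO at 25 °C, monitoring p-nitroaniline release continuously at 405 nm. Initial rates were fit to competitive inhibition. Ki came from a linear plot of Km(app)/Vm vs [I]; reversibility was checked by buffer exchange.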

Neutrophil elastase = target: T1, Neutrophil elastase (Homo sapiens, UniProt P08246); assay: Inhibition constant of compound measured toward human leukocyte elastase (HLE) at pH 8 and 25 degree C.; method in brief: as §1
T1 sequence (P08246 whole entry): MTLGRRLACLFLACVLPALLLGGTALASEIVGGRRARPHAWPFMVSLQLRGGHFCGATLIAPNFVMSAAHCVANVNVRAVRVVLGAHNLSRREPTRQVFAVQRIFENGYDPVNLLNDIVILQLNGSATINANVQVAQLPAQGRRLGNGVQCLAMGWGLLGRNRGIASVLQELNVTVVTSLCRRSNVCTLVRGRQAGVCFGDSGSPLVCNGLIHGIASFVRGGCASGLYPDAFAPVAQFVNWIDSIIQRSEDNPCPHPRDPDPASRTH

[1] = target: T2, Neutrophil elastase (Homo sapiens) (UniProt P08246); assay: (§2) Kinetic parameter was calculated by Michaelis equation catalyzed by Leukocyte elastase at 25 degree C and pH 8.
T2 sequence (whole entry): T1 sequence (P08246 whole entry)
Method in brief: (§3)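 HLE at 200 nM, in 0.05 M Hepes pH 8.0 with 10% v/v DMSO and no NaCl, at 25 °C. Hydrolysis was read either by absorbance at 250 nm (substrate 5–50 µM) or by C8 reverse-phase HPLC (substrate 5–20 µM). For HPLC, products at 2–5 min were quantified against a Z-Ala-Ala-Pro-Val calibration. kcat and Km came from least-squares Michaelis fits. For HPLC, kcat/Km came from the linearized rate below Km.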

[2] = The catalytic efficiency is the ratio of kcat to that of Km.; method in brief: as §3
[3] = substrate: CC(C)NC(=O)[C@H](C)NC(=O)[C@H](C)NNC(=O)[C@@H](NC(=O)[C@H]1CCCN1C(=O)[C@H](C)NC(=O)[C@H](C)NC(=O)OCc1ccccc1)C(C)C; assay: as §2; method in brief: as §3
[4] = substrate: CC(C)NC(=O)[C@H](C)NC(=O)[C@H](C)NC(=O)[C@@H](NC(=O)[C@H]1CCCN1C(=O)[C@H](C)NC(=O)[C@H](C)NC(=O)OCc1ccccc1)C(C)C; assay: as §2; method in brief: as §3

k cat [1]: 2.24 s⁻¹
k cat/Km [2]: 3150 M⁻¹ s⁻¹
Molecule: CC(C)NC(=O)[C@H](C)NC(=O)[C@H](C)NNC(=O)[C@@H](NC(=O)[C@H]1CCCN1C(=O)[C@H](C)NC(=O)[C@H](C)NC(=O)OCc1ccccc1)C(C)C

k cat [1]: 0.88 s⁻¹
k cat/Km [2]: 6780 M⁻¹ s⁻¹
Molecule: CC(C)NC(=O)[C@H](C)NC(=O)[C@H](C)NC(=O)[C@@H](NC(=O)[C@H]1CCCN1C(=O)[C@H](C)NC(=O)[C@H](C)NC(=O)OCc1ccccc1)C(C)C

Second part, the molecule before the results:

Molecule: CC(C)NC(=O)[C@H](C)NC(=O)[C@H](C)NC(=O)[C@@H](NC(=O)[C@H]1CCCN1NC(=O)[C@H](C)NC(=O)[C@H](C)NC(=O)OCc1ccccc1)C(C)C (Cbz-AA[X1]VAA-NHiPr)
Ki (Pancreatic elastase): 146 µM
Ki (Neutrophil elastase): 65 µM

Molecule: CC(C)NC(=O)[C@H](C)NC(=O)[C@H](C)NC(=O)[C@@H](NNC(=O)[C@H]1CCCN1C(=O)[C@H](C)NC(=O)[C@H](C)NC(=O)OCc1ccccc1)C(C)C
Ki (Pancreatic elastase): 397 µM
Ki (Neutrophil elastase): 595 µM

B1: Neutrophil elastase (Homo sapiens), P08246 (protein)
chain: T1 sequence (P08246 whole entry)
Km [3]: 712 µM
Km [4]: 131 µM
